{"source": "ChEMBL document CHEMBL1154891", "about": "“Cytotoxic acylphloroglucinol derivatives from the twigs of Garcinia cowa” (J Nat Prod, 2010)", "key": {"[1]": {"experiment": "Cytotoxicity against human CCD-18Co cells at 5 uM after 24 hrs by MTT assay"}, "HCT-116": {"system": "HCT-116", "experiment": "Cytotoxicity against human HCT116 cells at 5 uM after 24 hrs by MTT assay", "format": "functional, cell-based"}, "[2]": {"experiment": "Cytotoxicity against human CCD-18Co cells at 5 uM after 24 hrs by MTT assay", "format": "cell-based", "summary_of_the_method": "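CCD-18Co colon fibroblasts grown in MEM with 10% FBS and HEPES at 37 °C, 5% CO2, seeded overnight at 7 × 10^3 cells/well. MTT added for 3 h at 37 °C, formazan dissolved in DMSO, A570 read with 620 nm background subtraction. Untreated = 100%. Triplicate, ≥3 independent experiments, mean + SEM.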"}, "HT-29 [3]": {"system": "HT-29", "experiment": "Cytotoxicity against human HT-29 cells at 5 uM after 24 hrs by MTT assay", "format": "functional"}, "HT-29 [4]": {"system": "HT-29", "experiment": "Cytotoxicity against human HT-29 cells after 24 hrs by MTT assay", "format": "functional, cell-based", "conditions": "HT-29, 24 h", "summary_of_the_method": "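MTT read-out: 3 h at 37 °C, DMSO solubilization, A570 with 620 nm background. Viability relative to untreated control; IC50 derived. Cisplatin in saline run in parallel as positive control. Mean + SEM.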"}}, "note": "Activity calls are given as the source filed them. No cut-off for these calls is given here."}
{"compound": "CC(C)=CCC/C(C)=C/C[C@@H]1C[C@@]2(C/C=C(\\C)CCC=C(C)C)C(=O)[C@](CC=C(C)C)(C(=O)C(C(=O)c3ccc(O)c(O)c3)=C2O)C1(C)C", "note": "[GUTTIFERONE B]", "values": [{"measurement": "Activity", "setting": "[1]", "result": "Non-toxic"}, {"measurement": "Activity", "setting": "HCT-116", "result": "Active"}, {"measurement": "Activity", "setting": "[2]", "result": "Non-toxic"}, {"measurement": "Activity", "setting": "HT-29 [3]", "result": "Active"}]}
{"compound": "CC(C)=CCC/C(C)=C/C[C@H]1C[C@]2(C/C=C(\\C)CCC=C(C)C)C(=O)[C@@](CC=C(C)C)(C(=O)C(C(=O)c3ccc(O)c(O)c3)=C2O)C1(C)C", "note": "[OBLONGIFOLIN D]", "values": [{"measurement": "Activity", "setting": "[1]", "result": "Non-toxic"}, {"measurement": "Activity", "setting": "HCT-116", "result": "inactive"}, {"measurement": "Activity", "setting": "[2]", "result": "Non-toxic"}, {"measurement": "Activity", "setting": "HT-29 [3]", "result": "inactive"}]}
{"compound": "CC(C)=CCC/C(C)=C/C[C@@H]1C[C@]2(CC=C(C)C)C(=O)[C@@](CC=C(C)C)(C(=O)C(C(=O)c3ccc(O)c(O)c3)=C2O)[C@@]1(C)CCC=C(C)C", "note": "[OBLONGIFOLIN C]", "values": [{"measurement": "Activity", "setting": "[1]", "result": "Non-toxic"}, {"measurement": "Activity", "setting": "HCT-116", "result": "Active"}, {"measurement": "Activity", "setting": "[2]", "result": "Non-toxic"}, {"measurement": "Activity", "setting": "HT-29 [3]", "result": "Active"}]}
{"compound": "CC(C)=CC[C@H]1C[C@@]23C[C@@H](CC=C(C)C)C(C)(C)[C@@](CC=C(C)C)(C(=O)C(C(=O)c4ccc(O)c(O)c4)=C2OC1(C)C)C3=O", "note": "[CAMBOGIN]", "values": [{"measurement": "Activity", "setting": "[1]", "result": "Non-toxic"}, {"measurement": "Activity", "setting": "HCT-116", "result": "Active"}, {"measurement": "Activity", "setting": "[2]", "result": "Non-toxic"}, {"measurement": "Activity", "setting": "HT-29 [3]", "result": "Active"}]}
{"compound": "CC(C)=CCC/C(C)=C/C[C@@H]1C[C@]2(CC=C(C)C)C(=O)[C@@](CC=C(C)C)(C(=O)C(C(=O)c3ccc(O)c(O)c3)=C2O)C1(C)C", "note": "[OBLONGIFOLIN B]", "values": [{"measurement": "Activity", "setting": "[1]", "result": "Non-toxic"}, {"measurement": "Activity", "setting": "HCT-116", "result": "Active"}, {"measurement": "Activity", "setting": "[2]", "result": "Non-toxic"}, {"measurement": "Activity", "setting": "HT-29 [3]", "result": "Active"}]}
{"compound": "CC(C)=CC[C@@H]1C[C@@]23C[C@@H](CC=C(C)C)C(C)(C)[C@](CC=C(C)C)(C(=O)C(C(=O)c4ccc(O)c(O)c4)=C2OC1(C)C)C3=O", "values": [{"measurement": "Activity", "setting": "[1]", "result": "Non-toxic"}, {"measurement": "Activity", "setting": "HCT-116", "result": "Active"}, {"measurement": "Activity", "setting": "[2]", "result": "Non-toxic"}, {"measurement": "Activity", "setting": "HT-29 [3]", "result": "Active"}, {"measurement": "IC50", "setting": "HT-29 [4]", "result": 5.1, "unit": "µM"}]}
{"compound": "CC(C)=CCC/C(C)=C/C[C@H]1CC(C)(C)OC2=CC(=O)[C@]3(CC=C(C)C)C(=O)[C@@]21CC[C@]3(C)CCC=C(C)C", "note": "[GARCICOWIN A]", "values": [{"measurement": "Activity", "setting": "[1]", "result": "Non-toxic"}, {"measurement": "Activity", "setting": "[2]", "result": "Non-toxic"}]}
{"compound": "C=C(C)[C@@H]1C[C@]23C[C@@H](CC=C(C)C)C(C)(C)[C@](CC=C(C)C)(C(=O)C(C(=O)c4ccc(O)c(O)c4)=C2O[C@H]1C=C(C)C)C3=O", "note": "[GARCICOWIN D]", "values": [{"measurement": "Activity", "setting": "[1]", "result": "Non-toxic"}, {"measurement": "Activity", "setting": "[2]", "result": "Non-toxic"}, {"measurement": "Activity", "setting": "HT-29 [3]", "result": 57.7, "unit": "%"}]}
{"compound": "C=C(C)[C@@H]1C[C@]23C[C@H](CC=C(C)C)C(C)(C)[C@](CC=C(C)C)(C(=O)C(C(=O)c4ccc(O)c(O)c4)=C2O[C@H]1C=C(C)C)C3=O", "note": "[GARCINIALIPTONE B]", "values": [{"measurement": "Activity", "setting": "[1]", "result": "Non-toxic"}, {"measurement": "Activity", "setting": "[2]", "result": "Non-toxic"}, {"measurement": "Activity", "setting": "HT-29 [3]", "result": 73.8, "unit": "%"}]}
{"compound": "CC(C)=CCC/C(C)=C/C[C@@H]1C[C@]2(CC=C(C)C)C(=O)[C@@](CC=C(C)C)(C(=O)C(C(=O)c3cccc(O)c3)=C2O)[C@@]1(C)CCC=C(C)C", "note": "[GARCICOWIN B]", "values": [{"measurement": "Activity", "setting": "[1]", "result": "Non-toxic"}, {"measurement": "Activity", "setting": "[2]", "result": "Non-toxic"}]}
